TAAR1 antag – human TAAR1 antagonism; Q96RJ0; inhibition, % at 3 µM; hit rate 1.5% among 360,000; AID 624466; CHO RD-HGA16 TAAR1, Fluo-8 calcium fluorescence, antagonist;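 active means inhibition above a per-plate cutoff, the mean inhibition of test compounds on that plate plus 3 SD, cut at about 49% in these data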;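 further: 0% = DMSO plus EC80 beta-PEA response and 100% = DMSO alone without agonist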
Target sequence (Q96RJ0 whole entry, looked up): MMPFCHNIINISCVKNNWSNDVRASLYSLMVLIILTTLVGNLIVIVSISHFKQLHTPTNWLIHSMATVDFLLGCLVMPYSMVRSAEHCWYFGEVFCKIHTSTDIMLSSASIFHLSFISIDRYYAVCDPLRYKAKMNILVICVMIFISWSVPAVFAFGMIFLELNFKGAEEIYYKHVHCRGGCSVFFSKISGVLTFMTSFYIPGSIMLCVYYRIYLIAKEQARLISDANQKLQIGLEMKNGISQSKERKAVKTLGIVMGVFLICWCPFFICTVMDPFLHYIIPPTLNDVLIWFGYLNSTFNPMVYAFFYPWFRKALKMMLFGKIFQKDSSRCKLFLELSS
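Test system: RD-HGA16 CHO cells with stable hTAAR1 and Gα16 / Probe or stimulus: EC80 β-phenethylamine stimulus / Times: seeding 17-24 h prior, 75-min 37 °C, 30-min RT dye loading / Detection: Fluo-8 calcium-sensitive fluorescence / Read-out basis: % inhibition scaled between DMSO and EC80 PEA controls / Repeats: singlicate, one well per test compound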
GPR7 antagonist – human neuropeptides B/W receptor 1 antagonism; AID 1861; hit rate 1.1% among 290,000; GPR7-expressing cells, fluorescence antagonist assay; inhibition, % at 4.4 µM; in the data active means inhibition above about 16%, passing the limit was not always enough;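 further: cells stimulated with the agonist NPW; 0% = agonist with vehicle and 100% = vehicle without agonist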
TAAR1 ag – agonists of human TAAR1. CHO RD-HGA16 TAAR1, Fluo-8 calcium fluorescence; vehicle wells 0%, saturating PEA agonist 100%. activation, % at 3 µM. hit rate 0.99% among 360,000. AID 624467;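 active means activation above the mean activation of all test compounds in the run plus 3 SD, cut at about 38% in these data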
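Benchmarks: low control DMSO, high control PEA (EC100); System: CHO RD-HGA16 cells carrying human TAAR1 plus Gα16; Detection: Fluo-8 fluorescence, 5 s baseline then 140 s kinetic read; Schedule: 17-24 h plating, Fluo-8 75 min 37 °C, 30 min RT; Read-out basis: % activation from peak over basal fluorescence ratio, DMSO-to-PEA scaled.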
OX1R antag-1 – blocks the human orexin 1 receptor | O43613 | OX1R-expressing cells, FRET antagonist read-out | inhibition, % at 6.6 µM | hit rate 1.8% among 330,000; in the data active means inhibition mostly above about 38%, no sharp cut-off; inactive means mostly below about 40%;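 further: 0% = agonist challenge alone and 100% = reference antagonist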
Target sequence (O43613 whole entry, looked up): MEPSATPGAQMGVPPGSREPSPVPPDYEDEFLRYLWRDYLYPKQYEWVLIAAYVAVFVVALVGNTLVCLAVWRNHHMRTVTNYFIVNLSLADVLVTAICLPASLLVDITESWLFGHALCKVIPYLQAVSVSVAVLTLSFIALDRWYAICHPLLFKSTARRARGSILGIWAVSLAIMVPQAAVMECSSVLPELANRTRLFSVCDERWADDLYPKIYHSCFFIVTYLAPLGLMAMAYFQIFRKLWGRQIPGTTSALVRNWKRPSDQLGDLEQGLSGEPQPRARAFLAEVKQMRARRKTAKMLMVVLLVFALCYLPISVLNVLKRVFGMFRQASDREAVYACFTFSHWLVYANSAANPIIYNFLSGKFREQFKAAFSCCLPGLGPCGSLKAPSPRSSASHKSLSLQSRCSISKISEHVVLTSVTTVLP
CHO parental Ca – signal in parental CHO cells, OX1R antagonist counter-screen | inhibition, % at 5.6 µM | hit rate 0.63% among 330,000 | AID 463079 | parental CHO-K1, ATP-induced calcium, Fluo-8 fluorescence;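 active means inhibition above that plate's mean sample inhibition plus 3 SD, cut at about 26% in these data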;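 further: 0% = ATP-challenged DMSO wells and 100% = DMSO wells without ATP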
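Test system: untransfected parental CHO cell line. Compound: one dose, 5.6 µM nominal. Detection: intracellular calcium via Fluo-8 no-wash fluorescent dye. Measure: % inhibition. Benchmarks: ATP-challenged DMSO wells low, unchallenged DMSO wells high.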
OX1R antag-2 – blocks the human orexin 1 receptor. hit rate 0.43% among 330,000. O43613. AID 434989. CHO/OX1R cells, Fluo-8 calcium fluorescence, orexin A. inhibition, % at 5 µM;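 active means inhibition above its plate's threshold, mean inhibition of all tested compounds on the plate plus 3 SD, cut at about 37% in these data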;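 further: 0% = orexin A challenge wells and 100% = SB-334867-A antagonist wells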
TAAR1 ag confirm – confirmation of human TAAR1 agonists | shares compounds with TAAR1 ag | CHO RD-HGA16 TAAR1, Fluo-8 calcium fluorescence; scaled: DMSO 0%, maximal phenethylamine 100% | activation, % at 3 µM | hit rate 82% among 2,400 | AID 651783;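 active means activation above a cutoff set at the run's mean compound activation plus 3 SD, cut at about 39% in these data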
Ga16 nonsel ag – nonselective agonist in parental cells, TAAR1 agonist counter-screen; shares compounds with TAAR1 ag; CHO-Ga16 parental, Fluo-8 calcium fluorescence; normalized to maximal ATP response, DMSO zero; activation, % at 3 µM; hit rate 50% among 2,400;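 active means activation above the run cutoff, the mean activation over all tested wells plus 3 SD, cut at about 12% in these data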;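 further: 0% = DMSO wells and 100% = maximal ATP response on the peak over basal ratio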
TAAR1 desensitize – counter-screen for human TAAR1 agonists: agonists that desensitize TAAR1; inhibition, % at 3 µM; CHO RD-HGA16 hTAAR1, Fluo-8 calcium, beta-PEA response inhibition; shares compounds with TAAR1 ag; hit rate 46% among 2,400;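 active means inhibition above the run cutoff, the mean inhibition of all test compounds plus 3 SD, cut at about 49% in these data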;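 further: beta-PEA stimulus applied at its EC80; loss of beta-PEA calcium signal after compound pretreatment read as receptor desensitization; 0% = DMSO with beta-PEA at EC80 and 100% = DMSO alone without agonist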
Ga16 antag count – nonselective Ga16 antagonism, counter-screen. shares compounds with TAAR1 ag. inhibition, % at 3 µM. CHO-Ga16 ATP-induced calcium, Fluo-8 fluorescence. hit rate 39% among 2,400;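 active means inhibition above the plate's mean compound inhibition plus 3 SD, computed per plate, cut at about 22% in these data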;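 further: 0% = EC80 ATP with DMSO and 100% = DMSO wells without ATP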
The depositor's hits bear a star; . = no result shown. Only some compounds are listed: those with a hit (about 4.6% of all), similar ones and a draw of the others.

SMILES	TAAR1 antag	GPR7 antagonist	TAAR1 ag	OX1R antag-1	CHO parental Ca	OX1R antag-2	TAAR1 ag confirm	Ga16 nonsel ag	TAAR1 desensitize	Ga16 antag count
Cc1ccc(C)c(OCC(=O)Nc2ccccc2C(=O)N2CCOCC2)c1	-4.1	-19.4	1.6	6.8	-3.2	-13.6	.	.	.	.
CC1=C(C(=O)OCc2ccccc2)C(c2ccc(C)o2)C2=C(CCCC2=O)N1 (centres undefined)	-0.8	3.0	-1.8	17.1	-13.0	-21.4	.	.	.	.
NC(=O)NOCc1ccc(Cl)cc1Cl	-18.1	-5.0	0.3	8.2	-11.2	7.6	.	.	.	.
CCCOc1ccc(C(=O)CCC(=O)NNC(=O)Cn2nc(C)cc2C)cc1	-31.2	.	4.3	12.9	-3.6	-10.0	.	.	.	.
COc1ccc(-n2nnnc2CNC(=O)c2ccc3c(c2)OCO3)cc1	-3.5	.	-0.7	-1.1	3.7	-19.8	.	.	.	.
CN(C)c1ccc(C2CC(c3ccccc3)=Nc3nc(-c4ccccc4)cn32)cc1 (centres undefined)	.	-5.3	.	.	.	.	.	.	.	.
COc1ccc(C(=O)c2coc3ccc(O)c(CN(C)C)c23)cc1	-14.6	-12.4	4.5	7.3	-10.4	-17.2	.	.	.	.
COC(=O)C1=C(C)N(Cc2ccc(C(F)(F)F)cc2)C(=NCc2ccccc2)NC1c1cccc(F)c1 (centres undefined)	66.0*	.	40.3*	.	.	.	30.3	17.9*	48.0	38.8*
O=C(c1ccc(F)cc1)C1CCN(CCn2c(=S)[nH]c3ccccc3c2=O)CC1	.	-1.0	.	14.9	-17.3	-13.4	.	.	.	.
COc1cccc(NC(=O)CNS(=O)(=O)c2ccc3nc(C)sc3c2)c1	16.7	-9.3	2.1	29.7	-24.8	-29.1	.	.	.	.
O=S(=O)(c1ccccc1)N1CCCc2ccccc21	.	-12.0	.	16.8	3.3	-13.6	.	.	.	.
O=C(CCc1ccccc1)NNC(=S)NC(=O)c1ccccc1	17.2	-3.0	87.7*	-3.0	-1.8	-1.7	74.8*	55.5*	34.0	25.0*
COc1ccc(CC(=O)O/N=C(\N)Cc2cccc3ccccc23)cc1	11.5	-12.6	29.1	15.6	-12.1	-6.8	.	.	.	.
COC(=O)c1cccc(CN2C(=O)C(C)Sc3ccc(C#N)cc32)c1 (centres undefined)	1.3	.	-0.3	.	.	.	.	.	.	.
O=C(CSC1=NS(=O)(=O)c2ccccc2N1)NCCc1ccccc1	71.2*	.	88.9*	18.5	-6.7	-3.4	89.2*	7.1	74.9*	5.1
Cc1ccc(NC(=O)c2c(-c3ccccc3)noc2C)nc1	15.8	9.5	0.3	13.0	2.7	-0.8	.	.	.	.
O=[N+]([O-])c1cc([N+](=O)[O-])c(Oc2ccc(F)cc2F)cc1NN1CCCCC1	9.3	-0.6	0.5	8.9	-13.0	-10.1	.	.	.	.
O=C(CS(=O)c1ccccc1[N+](=O)[O-])Oc1ccc(Br)cc1 (centres undefined)	8.6	-15.1	2.7	94.5	-21.6	-14.3	.	.	.	.
CSc1nc(N)nc(SCC(=O)c2ccc(C)cc2)c1C#N	54.1*	5.3	52.2*	69.2*	-7.1	6.2	14.6	10.3	2.6	8.3
CCOC(=O)[C@]12CCCC=C1N(Cc1ccc3c(c1)OCO3)C(=O)[C@H](CC(=O)NCCc1ccccc1OC)C2	27.9	.	74.5*	.	.	.	75.2*	-1.8	69.4*	10.2
COc1ccc(C(CCN2CCCC(C)C2)c2c(OC)cc(OC)c3c(-c4ccccc4)cc(=O)oc23)cc1 (centres undefined)	44.7	.	55.6*	15.9	3.1	10.9	47.0*	37.1*	47.4	42.2*
Cn1c(=NC(=O)CS(=O)(=O)c2ccccc2)sc2ccccc21	0.8	.	0.6	1.2	-5.9	-12.9	.	.	.	.
COC(=O)c1ccc(NC(=S)NC2CC3CCC2C3)cc1 (centres undefined)	1.1	-11.5	8.2	20.3	1.7	1.4	.	.	.	.
CCOC(=O)c1cc(NC(=O)c2cc(C)on2)cc(C(=O)OCC)c1	26.1	13.5	44.0*	22.0	-15.4	-12.4	19.2	4.0	2.2	2.5
O=C1S/C(=C\c2ccc(N3CCOCC3)o2)C(=O)N1c1ccccc1	82.9*	-6.1	208.9*	16.2	-3.8	-19.3	140.4*	162.7*	81.6*	87.4*
SMILES	TAAR1 antag	GPR7 antagonist	TAAR1 ag	OX1R antag-1	CHO parental Ca	OX1R antag-2	TAAR1 ag confirm	Ga16 nonsel ag	TAAR1 desensitize	Ga16 antag count
COc1cccc(NC(=O)Nc2cccn(Cc3ccc(C)cc3)c2=O)c1	0.6	-5.1	3.2	28.5	-10.9	-6.2	.	.	.	.
Cc1cc2c(cc1S(=O)(=O)CCC(=O)NCCc1ccccc1)OCC(=O)N2	51.5*	-8.5	88.7*	23.1	-6.5	-24.6	100.8*	0.3	74.7*	1.1
Cc1ccsc1/C=N/NC(=O)Cn1cnc2ccccc21	28.7	-5.3	55.7*	36.6	-13.0	-11.9	60.9*	2.2	45.1	11.7
C=C(C)C(=O)N1CC2(CC(c3cccc(NC(=O)/C=C\C)c3)=NO2)C[C@H]1C(N)=O (some centres undefined)	1.7	.	12.2	8.6	-3.7	-4.9	.	.	.	.
COc1ccc(C(CNC(=O)COc2ccccc2)N2CCCCC2)cc1 (centres undefined)	2.0	.	0.5	1.9	-25.7	-36.1	.	.	.	.
O=C(NCCc1ccccc1Cl)[C@@H]1CCCN1C(=O)[C@@H](NS(=O)(=O)c1ccc(F)cc1F)c1ccccc1	55.5*	.	40.9*	.	.	.	57.0*	2.7	69.3*	17.2
CCOc1ccc(OCCNC(=O)c2oc3ccccc3c2COC)cc1	-2.3	.	-2.5	10.2	-13.7	-5.7	.	.	.	.
COc1ccc(Cc2nnc(SCC(=O)NCc3ccco3)o2)cc1	-7.1	-8.0	8.0	10.7	-10.3	-8.2	.	.	.	.
CNC(=O)C[C@H]1C(=O)N(CCc2ccccc2)C[C@@H]1c1ccc(OC)cc1	5.1	.	42.5*	.	.	.	76.5*	-0.6	15.7	4.5
COc1cc(/C=N/N(c2ccccc2)c2ccccc2)ccc1O	0.0	-34.0	12.4	5.2	-16.4	-19.1	.	.	.	.
COc1cccc(-c2nc(CS(=O)CC(=O)NCCc3ccccc3)c(C)o2)c1 (centres undefined)	-11.9	-4.5	48.9*	17.1	-31.5	-17.9	51.5*	0.2	12.2	-0.3
Nc1c(-c2n[nH]c(=S)n2-c2ccc(Cl)cc2Cl)cnn1-c1ccccc1	15.9	-5.0	96.6*	-6.8	-4.5	-11.9	72.8*	44.1*	36.3	28.4*
COc1ccccc1Oc1ncnc2sccc12	-14.9	-6.0	2.1	8.3	-0.8	-15.1	.	.	.	.

Bioassay records deposited in PubChem BioAssay by The Scripps Research Institute Molecular Screening Center.
